From ChEMBL document CHEMBL3593186, “Synthesis, β-hematin inhibition studies and antimalarial evaluation of dehydroxy isotebuquine derivatives against Plasmodium berghei” (Bioorg Med Chem, 2015) come the findings set out here.

SMILES strings stand for the structures.

Data set [1] in a line: Inhibition of haemozoin formation using hemin chloride assessed as beta-hematin formation at 5 to 100 uM after 48 hrs. The class given is physicochemical. The procedure, abridged:
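Hemin chloride (4 mM in DMSO) was mixed with compound in DMSO at 100–5 µM, in triplicate. Water or DMSO served as controls. β-Hematin formation was started with 0.2 M acetate buffer, pH 4.4, and run for 48 h at 37 °C. The pellet was washed with DMSO, dissolved in 0.2 N NaOH, diluted 1:2 in 0.1 N NaOH and read at 405 nm, giving % inhibition of haemozoin formation.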

The test system of data set [2] is Plasmodium berghei. Briefly: Antimalarial activity against chloroquine susceptible Plasmodium berghei ANKA infected in Balb-C mouse assessed as host survival days at 20 mg/kg, ip qd for 4 days (reference value: 6.80 +/- 0.70 days). It is filed as functional.
Data set [3] relates to Plasmodium berghei. Briefly: Antimalarial activity against chloroquine susceptible Plasmodium berghei ANKA infected in Balb-C mouse assessed as reduction of parasitemia at 20 mg/kg, ip qd for 4 days by Giemsa staining (reference value: 65.20 +/- 2.58%). It is filed as functional. Also noted: scale not given: the % may be the effect or the level left.
The test system of data set [4] is Mus musculus. Briefly: Toxicity in chloroquine susceptible Plasmodium berghei ANKA infected Balb-C mouse at 20 mg/kg, ip qd for 4 days. To be noted: in vivo, 96 h. It is filed as organism-based.
The test system of data set [5] is Plasmodium berghei. Briefly: Antimalarial activity against chloroquine susceptible Plasmodium berghei ANKA infected in Balb-C mouse assessed as host survival days at 25 mg/kg, ip qd for 4 days (reference value: 6.80 +/- 0.70 days). The class given is functional.
The subject of data set [6] is Plasmodium berghei. Briefly: Antimalarial activity against chloroquine susceptible Plasmodium berghei ANKA infected in Balb-C mouse assessed as reduction of parasitemia at 25 mg/kg, ip qd for 4 days by Giemsa staining (reference value: 65.20 +/- 2.58%). The class given is functional.

Regarding `CCN(CC)Cc1ccc(Nc2ccnc3cc(Cl)ccc23)cc1-c1ccccc1.Cl`, the “inhibition (INH)” value in data set [1] is 98.45%. Besides, in data set [2], the Survival came out at 25.2 days. In addition, the Activity in data set [3] came out at 3.2%.

In the case of `Cl.Clc1ccc(-c2cc(Nc3ccnc4cc(Cl)ccc34)ccc2CN2CCCC2)cc1`, in data set [1], the “inhibition (INH)” value is 97.25%. For the same compound, in data set [2], the Survival came out at 27.3 days. Moreover, the Activity in data set [3] is on record as 2%; in data set [4], “Non-toxic”.

With `Cl.Clc1ccc2c(Nc3ccc(CN4CCCC4)c(-c4ccccc4)c3)ccnc2c1`, in data set [1], the “inhibition (INH)” value is given as 98.49%. In data set [2], the Survival was 28.6 days. In addition, the values for the Activity in data set [3] and in data set [4] were 2.1% and “Non-toxic”, respectively.

Take `CCN(CC)CCCC(C)Nc1ccnc2cc(Cl)ccc12` (stereo unspecified) [CHLOROQUINE]: the “inhibition (INH)” value in data set [1] was 98.57%. Further, the Survival in data set [5] is 29.4 days. Moreover, the Parasitemia in data set [6] is 0.6%.

Regarding `Cl.Clc1ccc(-c2cc(Nc3ccnc4cc(Cl)ccc34)ccc2CN2CCOCC2)cc1`, in data set [1], the “inhibition (INH)” value is recorded as 2.03%.

Regarding `CN1CCN(Cc2ccc(Nc3ccnc4cc(Cl)ccc34)cc2-c2ccc(Cl)cc2)CC1.Cl`, the “inhibition (INH)” value in data set [1] turned out to be 1.61%.

For `Cl.Clc1ccc(-c2cc(Nc3ccnc4cc(Cl)ccc34)ccc2CN2CCCCC2)cc1`, in data set [1], the “inhibition (INH)” value stood at 97.21%. Moreover, the Survival in data set [2] came out at 26 days. Also, the Activity in data set [3] worked out at 7.3%.

Regarding `Cl.Clc1ccc2c(Nc3ccc(CN4CCCCC4)c(-c4ccccc4)c3)ccnc2c1`, the “inhibition (INH)” value in data set [1] stood at 97.08%. Besides, in data set [2], the Survival is 28.4 days. In addition, the Activity in data set [3] is recorded as 1.8%; in data set [4] it was “Non-toxic”.

With `Cl.Clc1ccc2c(Nc3ccc(CN4CCOCC4)c(-c4ccccc4)c3)ccnc2c1`, the “inhibition (INH)” value in data set [1] was found to be 98.04%. The Survival in data set [2] is 23.2 days. In addition, in data set [3], the Activity is on record as 6.5%.
